pIC50: −log10 of the molar value.
Key:
[1] = Inhibition of rabbit lung PDE assessed as inhibition 8-[3H]-cAMP substrate hydrolysis; set-up: species or system Oryctolagus cuniculus; conditions: read-out: I50
How it was run: (§1)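 Beef heart or rabbit lung enzyme; 0.5 ml with 25 µmol Tris HCl pH 7.5, 5 µmol MgCl2, 20–200 µg protein, 80 pmol 8-[3H]cAMP, varying inhibitor levels. Times set by pilot runs. Heat stop, snake venom 5'-nucleotidase converts product to nucleoside, unreacted cyclic nucleotide bound to Dowex-1, nucleoside radioactivity counted. Nucleotidase interference checked with [14C]-5'-AMP.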

Oryctolagus cuniculus = organism: Oryctolagus cuniculus; test: Activity of rabbit kidney PDE assessed as enzyme-mediated compound hydrolysis after 10 to 60 mins by colorimetric assay relative to cAMP; type: tissue-based
How it was run: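 Rabbit kidney enzyme; 0.60 ml mix with 3.0 µmol cyclic nucleotide (5 mM), 3.0 µmol Tris HCl pH 7.5, 6 µmol MgCl2, 0.1–0.3 mg protein. Incubated usually 10–60 min, stopped by heating, bacterial alkaline phosphatase added, released phosphate read colorimetrically. Rate expressed relative to cAMP hydrolysis (nmol 5'-AMP per min).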

[2] = Inhibition of bovine heart PDE assessed as inhibition 8-[3H]-cAMP substrate hydrolysis; set-up: species or system Bos taurus; conditions: read-out: I50; how it was run: as §1
Bos taurus = organism: Bos taurus; test: Ratio of Ka for cAMP to Ka for compound for bovine brain protein kinase in presence of 0.5 nmol [32P]ATP-gamma by liquid scintillation spectrometer

SMILES	pIC50 [1]	fold change (FC) (Oryctolagus cuniculus)	pIC50 [2]	Ratio (Bos taurus)
CCCCc1nc(N)c2ncn([C@@H]3O[C@@H]4COP(=O)(O)O[C@H]4[C@H]3O)c2n1	5.52	0.64	5.00	0.46
Nc1ncnc2c1nc(SCc1ccccc1)n2[C@@H]1O[C@@H]2COP(=O)(O)O[C@H]2[C@H]1O	4.28	< 0.05	4.77	2.1
[N-]=[N+]=Nc1nc2c(N)ncnc2n1[C@@H]1O[C@@H]2COP(=O)(O)O[C@H]2[C@H]1O	4.10	< 0.05	4.37	0.68
Nc1c2ncn([C@@H]3O[C@@H]4COP(=O)(O)O[C@H]4[C@H]3O)c2nc[n+]1[O-]	4.46	0.33	4.30	0.45
Nc1ncnc2c1nc(Br)n2[C@@H]1O[C@@H]2COP(=O)(O)O[C@H]2[C@H]1O	4.40	< 0.05		2.9
Cc1nc(N)c2nc(N=[N+]=[N-])n([C@@H]3O[C@@H]4COP(=O)(O)O[C@H]4[C@H]3O)c2n1	4.17	0.16	4.30	0.45
Cn1cnc2c(nc(SCc3ccccc3)n2[C@@H]2O[C@@H]3COP(=O)(O)O[C@H]3[C@H]2O)c1=N	4.21		4.17	1.3
Cn1cnc2c(ncn2[C@@H]2O[C@@H]3COP(=O)(O)O[C@H]3[C@H]2O)c1=N	4.19	0.16	4.10	0.012
Nc1ncnc2c1nc(Sc1ccc(Cl)cc1)n2[C@@H]1O[C@@H]2COP(=O)(O)O[C@H]2[C@H]1O	3.70	< 0.05		18
Nc1c2nc(Br)n([C@@H]3O[C@@H]4COP(=O)(O)O[C@H]4[C@H]3O)c2nc[n+]1[O-]	3.40	< 0.05	4.23	0.15
CCCCc1nc(N)c2nc(SCc3ccccc3)n([C@@H]3O[C@@H]4COP(=O)(O)O[C@H]4[C@H]3O)c2n1	5.02	< 0.05	5.15	1.1
CCCCc1nc(N)c2nc(Sc3ccc(Cl)cc3)n([C@@H]3O[C@@H]4COP(=O)(O)O[C@H]4[C@H]3O)c2n1	4.96	< 0.05	5.30	2.2
Cc1nc(N)c2ncn([C@@H]3O[C@@H]4COP(=O)(O)O[C@H]4[C@H]3O)c2n1	5.80	0.83	5.96	0.16
Cc1nc(N)c2nc(Sc3ccc(Cl)cc3)n([C@@H]3O[C@@H]4COP(=O)(O)O[C@H]4[C@H]3O)c2n1	4.48	0.05	5.30	2.3
CCCCc1nc(N)c2nc(Br)n([C@@H]3O[C@@H]4COP(=O)(O)O[C@H]4[C@H]3O)c2n1	4.77	< 0.05	4.96	0.66
Cc1nc(N)c2nc(SCc3ccccc3)n([C@@H]3O[C@@H]4COP(=O)(O)O[C@H]4[C@H]3O)c2n1	5.02	0.05	5.37	0.95
Cc1nc(N)c2nc(Br)n([C@@H]3O[C@@H]4COP(=O)(O)O[C@H]4[C@H]3O)c2n1	4.60	0.15	4.52	3.4

From ChEMBL document CHEMBL3272006, “Synthesis of some 1, 8- and 2, 8-disubstituted derivatives of adenosine cyclic 3', 5'-phosphate and their interaction with some enzymes of cAMP metabolism” (J Med Chem, 1976)
